Test results from ChEMBL document CHEMBL3804799, “Synthesis and Biological Evaluation of Novel σ1 Receptor Ligands for Treating Neuropathic Pain: 6-Hydroxypyridazinones” (J Med Chem, 2016).

Experiments:
[1] = Oral bioavailability in Sprague-Dawley rat at 80 mg/kg administered through gavage by LC-MS/MS analysis; format: ADME, organism-based; settings: in vivo
Outline: (§1)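 SD rats, n = 3/group. Dosing was either 5 mg/kg iv via tail vein in saline or 80 mg/kg by oral gavage as a suspension in 0.5% methylcellulose. Serial tail-vein blood was drawn into heparinized tubes at 0.5, 1, 2, 3, 4, 5, 6, 8 and 24 h. Plasma was separated, proteins precipitated with acetonitrile, and samples analysed by LC/MS.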

Mus musculus [2] = assay: Antinociceptive activity in Kun Ming mouse assessed as paw biting time in delayed pain response phase at 80 mg/kg, ig administered 15 mins prior to formalin challenge measured after 15 to 45 mins post formalin dosing; format: functional
Outline: (§2)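 Mice received 20 μL of 2.5% formalin (0.92% formaldehyde) in the dorsal right hind paw. Time spent licking or biting the paw was scored at 0–5 min (phase I) and 15–45 min (phase II), with a mirror behind the glass cylinder. Vehicle was 30% PEG 400 at 10 mL/kg, given 15 min before formalin. n = 10–12 per group. % antinociception = (LT_V − LT_D)/LT_V × 100.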

[3] = Half life in Sprague-Dawley rat at 80 mg/kg, po administered through gavage by LC-MS/MS analysis; format: ADME, organism-based; settings: in vivo; outline: as §1
Mus musculus [4] = assay: Antinociceptive activity in Kun Ming mouse assessed as paw licking time in delayed pain response phase at 80 mg/kg, ig administered 15 mins prior to formalin challenge measured after 15 to 45 mins post formalin dosing; format: functional; outline: as §2
[5] = Displacement of [3H]-DTG from Sigma2 receptor in Dunkin Hartley guinea pig brain membrane after 120 mins by liquid scintillation counting analysis in presence of sigma1 blocker (+)-SKF-10047; design: species or system Cavia porcellus
Outline: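 Guinea pig brain P2 membranes incubated with 3 nM [³H]-DTG plus 400 nM (+)-SKF-10047 to block σ1 sites, Tris-HCl pH 8.0, 25 °C for 120 min; nonspecific binding with DTG. Filtration on PEI-presoaked GF/B filters, scintillation counting. […] At least three experiments.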

[6] = target: Cannabinoid receptor 2 (Homo sapiens) (UniProt P34972); assay: Displacement of [3H]-CP-55940 from human CB2 receptor expressed in HEK cells at 1 uM after 90 mins by liquid scintillation counting analysis; format: cell-based; settings: HEK293
[7] = target: Histamine H3 receptor (Rattus norvegicus) (UniProt Q9QYN8); assay: Displacement of [3H]-N-alpha-methylhistamine from H3 receptor in rat cerebral cortex at 1 uM after 30 mins by liquid scintillation counting analysis; format: tissue-based
[8] = AUC (0 to last) in Sprague-Dawley rat at 5 mg/kg, iv by LC-MS/MS analysis; format: ADME, organism-based; design: dose 5 mg/kg, route intravenous, time 0 - last; settings: in vivo
Outline: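 Rats (n = 3/group) dosed via lateral tail vein, 5 mg/kg in 100% saline. Serial tail-vein blood into heparinized tubes at 30 min and 1, 2, 3, 4, 5, 6, 8 and 24 h. Plasma separated by centrifugation, proteins precipitated with acetonitrile, analysed by LC/MS.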

Mus musculus [9] = assay: Antiallodynic activity in ig dosed Kun Ming mouse assessed as inhibition of formalin-induced pain in delayed pain response phase administered 15 mins prior to formalin challenge measured after 15 to 45 mins post formalin dosing; format: functional; outline: as §2
Rattus norvegicus [10] = assay: Antiallodynic activity in po dosed Sprague-Dawley rat chronic constriction injury-induced neuropathic pain model assessed as inhibition of thermal hypersensitivity administered as single dose on day 15th post surgery by plantar test; format: functional
Outline: (§3)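 CCI or sham SD rats, 10 per group, dosed orally in 0.5% methylcellulose (10 mL/kg) twice daily on days 15–18. Tested after the first dose on day 15 and the last dose on day 18. Plantar test: after 30 min acclimation on a glass floor, radiant heat was applied under the hind paw and withdrawal latency recorded. 30 s cutoff; mean of four samplings.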

Rattus norvegicus [11] = assay: Antiallodynic activity in po dosed Sprague-Dawley rat chronic constriction injury-induced neuropathic pain model assessed as inhibition of thermal hypersensitivity administered as bid on day 15th and 18th post surgery by plantar test; format: functional; outline: as §3
[12] = AUC (0 to infinity) in Sprague-Dawley rat at 80 mg/kg, po administered through gavage by LC-MS/MS analysis; format: ADME, organism-based; design: dose 80 mg/kg, route oral, time infinity; settings: in vivo
Outline: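 Oral gavage to rats (n = 3/group), 80 mg/kg as suspension in 0.5% methylcellulose. Blood drawn serially from lateral tail vein into heparinized tubes at 30 min and 1, 2, 3, 4, 5, 6, 8 and 24 h. Plasma obtained by centrifugation, acetonitrile protein precipitation, LC/MS quantification.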

Mus musculus [13] = assay: Toxicity in Kun Ming mouse assessed as impair in motor coordination at 40 to 160 mg/kg, ig measured after 30 to 120 mins by rotarod test; format: organism-based; settings: in vivo, po
Outline: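 Mice were pre-trained; any that could not stay 300 s on the rod at 10 rpm were excluded. Latency to fall from the rod rotating at 10 rpm was recorded 30, 60, 90 and 120 min after intragastric dosing. 8–10 mice per group.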

[14] = target: Transient receptor potential cation channel subfamily V member 1 (Homo sapiens) (UniProt Q8NER1); assay: Inhibition of human TRPV-1 expressed in HEK293 cells at 1 uM by whole cell patch clamp method; format: cell-based
[15] = target: Glutamate NMDA receptor (Rattus norvegicus) (UniProt P35439+Q00959+Q00960+Q00961+Q62645+Q8VHN2+Q9R1M7); assay: Displacement of [3H]-glycine from NMDA receptor in rat hippocampal membrane at 1 uM after 30 mins by liquid scintillation counting analysis; format: cell membranes; settings: Hippocampus
[16] = Cmax in Sprague-Dawley rat at 80 mg/kg, po administered through gavage by LC-MS/MS analysis; format: ADME, organism-based; design: dose 80 mg/kg, route oral; settings: in vivo; outline: as §1
[17] = target: 5-hydroxytryptamine receptor 2A (Rattus norvegicus) (UniProt P14842); assay: Displacement of [3H]-ketanserin from 5HT2A receptor in rat cerebral cortex at 1 uM after 15 mins by liquid scintillation counting analysis; format: tissue-based
[18] = target: Mu-type opioid receptor (Homo sapiens) (UniProt P35372); assay: Displacement of [3H]-diprenorphine from human mu-opiod receptor expressed in CHO cells at 1 uM after 150 mins by liquid scintillation counting analysis; format: cell-based
[19] = target: Sodium channel protein type 9 subunit alpha (Homo sapiens) (UniProt Q15858); assay: Inhibition of human Nav 1.7 expressed in HEK293 cells at 1 uM by electrophysiological assay; format: cell-based
Sodium channel protein type 9 subunit alpha (Homo sapiens), sequence (Q15858 whole entry, looked up): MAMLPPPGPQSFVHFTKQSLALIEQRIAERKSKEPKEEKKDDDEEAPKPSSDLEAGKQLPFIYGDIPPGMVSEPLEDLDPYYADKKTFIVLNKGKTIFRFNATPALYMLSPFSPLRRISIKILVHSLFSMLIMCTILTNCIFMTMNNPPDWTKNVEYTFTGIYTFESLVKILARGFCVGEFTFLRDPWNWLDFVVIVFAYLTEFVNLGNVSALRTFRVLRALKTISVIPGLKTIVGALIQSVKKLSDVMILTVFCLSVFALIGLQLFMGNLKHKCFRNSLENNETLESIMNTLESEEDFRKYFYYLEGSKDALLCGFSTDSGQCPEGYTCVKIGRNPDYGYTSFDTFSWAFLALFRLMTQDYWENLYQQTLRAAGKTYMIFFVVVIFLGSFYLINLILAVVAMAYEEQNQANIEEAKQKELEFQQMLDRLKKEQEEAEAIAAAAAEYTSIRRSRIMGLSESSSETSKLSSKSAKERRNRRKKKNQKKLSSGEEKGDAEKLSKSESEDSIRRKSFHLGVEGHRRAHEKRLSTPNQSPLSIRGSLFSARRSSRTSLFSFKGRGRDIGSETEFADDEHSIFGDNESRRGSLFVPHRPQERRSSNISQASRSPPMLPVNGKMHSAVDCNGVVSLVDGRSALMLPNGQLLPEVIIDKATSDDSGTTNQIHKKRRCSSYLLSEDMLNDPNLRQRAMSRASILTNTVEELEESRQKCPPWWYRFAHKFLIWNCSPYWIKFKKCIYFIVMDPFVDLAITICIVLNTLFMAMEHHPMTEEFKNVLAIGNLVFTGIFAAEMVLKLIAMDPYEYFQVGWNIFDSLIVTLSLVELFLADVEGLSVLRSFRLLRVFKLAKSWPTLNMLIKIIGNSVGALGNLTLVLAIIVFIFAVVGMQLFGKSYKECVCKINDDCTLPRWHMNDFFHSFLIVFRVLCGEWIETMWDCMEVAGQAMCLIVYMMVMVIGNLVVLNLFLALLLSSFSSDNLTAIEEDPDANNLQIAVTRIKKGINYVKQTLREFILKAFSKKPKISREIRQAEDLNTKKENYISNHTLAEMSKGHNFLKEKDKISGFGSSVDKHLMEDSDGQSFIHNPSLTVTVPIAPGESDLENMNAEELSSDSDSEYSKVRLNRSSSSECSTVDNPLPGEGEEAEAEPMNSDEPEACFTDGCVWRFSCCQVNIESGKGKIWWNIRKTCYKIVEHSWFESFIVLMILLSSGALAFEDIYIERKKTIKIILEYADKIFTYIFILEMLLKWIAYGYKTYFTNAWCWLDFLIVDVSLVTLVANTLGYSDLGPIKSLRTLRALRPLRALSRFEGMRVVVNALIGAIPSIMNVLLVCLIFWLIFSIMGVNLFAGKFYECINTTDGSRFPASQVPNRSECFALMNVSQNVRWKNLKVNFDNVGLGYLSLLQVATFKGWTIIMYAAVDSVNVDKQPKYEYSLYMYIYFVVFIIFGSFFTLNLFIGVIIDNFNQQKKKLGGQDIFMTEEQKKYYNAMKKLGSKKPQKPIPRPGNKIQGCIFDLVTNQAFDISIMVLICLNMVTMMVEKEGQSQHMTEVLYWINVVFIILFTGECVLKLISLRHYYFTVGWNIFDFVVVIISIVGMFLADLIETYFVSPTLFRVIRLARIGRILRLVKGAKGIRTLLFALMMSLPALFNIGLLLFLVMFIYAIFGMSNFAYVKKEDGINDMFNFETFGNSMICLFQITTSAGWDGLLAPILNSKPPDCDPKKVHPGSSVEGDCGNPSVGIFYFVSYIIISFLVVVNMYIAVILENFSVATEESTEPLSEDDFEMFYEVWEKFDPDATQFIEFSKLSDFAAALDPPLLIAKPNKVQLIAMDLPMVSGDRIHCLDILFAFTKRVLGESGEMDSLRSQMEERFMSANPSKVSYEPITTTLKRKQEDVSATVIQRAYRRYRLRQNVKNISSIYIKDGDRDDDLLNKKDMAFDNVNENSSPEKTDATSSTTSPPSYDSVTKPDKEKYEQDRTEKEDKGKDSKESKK

5-hydroxytryptamine receptor 2A (Rattus norvegicus), sequence (P14842 whole entry): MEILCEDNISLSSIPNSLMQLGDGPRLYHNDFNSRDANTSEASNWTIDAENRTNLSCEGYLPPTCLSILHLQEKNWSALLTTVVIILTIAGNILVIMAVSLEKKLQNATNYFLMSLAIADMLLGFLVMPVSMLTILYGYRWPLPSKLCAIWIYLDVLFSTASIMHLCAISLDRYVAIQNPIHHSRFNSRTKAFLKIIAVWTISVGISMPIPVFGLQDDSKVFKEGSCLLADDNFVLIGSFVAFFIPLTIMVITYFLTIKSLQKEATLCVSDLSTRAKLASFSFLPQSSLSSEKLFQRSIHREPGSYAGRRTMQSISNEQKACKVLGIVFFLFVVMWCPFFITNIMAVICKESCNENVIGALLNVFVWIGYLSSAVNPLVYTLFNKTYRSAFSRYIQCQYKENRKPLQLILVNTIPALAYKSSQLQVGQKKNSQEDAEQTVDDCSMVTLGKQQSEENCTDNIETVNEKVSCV
Histamine H3 receptor (Rattus norvegicus), sequence (Q9QYN8 whole entry): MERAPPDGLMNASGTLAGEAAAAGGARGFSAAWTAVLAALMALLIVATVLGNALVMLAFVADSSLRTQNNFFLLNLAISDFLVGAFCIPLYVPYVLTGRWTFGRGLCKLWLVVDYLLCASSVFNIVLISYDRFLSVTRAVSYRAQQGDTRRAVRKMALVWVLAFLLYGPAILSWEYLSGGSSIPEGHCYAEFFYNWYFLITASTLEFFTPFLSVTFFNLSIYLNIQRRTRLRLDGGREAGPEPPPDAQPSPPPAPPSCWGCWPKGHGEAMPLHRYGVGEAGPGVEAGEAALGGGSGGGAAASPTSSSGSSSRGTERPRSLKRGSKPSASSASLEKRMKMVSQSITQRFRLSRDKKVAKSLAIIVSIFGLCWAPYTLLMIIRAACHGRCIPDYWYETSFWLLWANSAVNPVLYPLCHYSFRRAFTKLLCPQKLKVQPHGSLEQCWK
Mu-type opioid receptor (Homo sapiens), sequence (P35372 whole entry): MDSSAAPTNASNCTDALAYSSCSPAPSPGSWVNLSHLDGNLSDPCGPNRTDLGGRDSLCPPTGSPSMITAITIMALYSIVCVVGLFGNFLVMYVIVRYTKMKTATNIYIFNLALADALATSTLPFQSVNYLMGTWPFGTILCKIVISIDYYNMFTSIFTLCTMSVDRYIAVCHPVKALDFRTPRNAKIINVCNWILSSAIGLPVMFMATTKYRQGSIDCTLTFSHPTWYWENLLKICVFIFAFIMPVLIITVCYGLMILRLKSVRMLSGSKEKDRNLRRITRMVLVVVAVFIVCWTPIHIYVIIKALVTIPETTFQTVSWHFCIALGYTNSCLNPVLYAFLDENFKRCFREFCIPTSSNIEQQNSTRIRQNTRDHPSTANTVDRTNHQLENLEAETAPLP
Transient receptor potential cation channel subfamily V member 1 (Homo sapiens), sequence (Q8NER1 whole entry): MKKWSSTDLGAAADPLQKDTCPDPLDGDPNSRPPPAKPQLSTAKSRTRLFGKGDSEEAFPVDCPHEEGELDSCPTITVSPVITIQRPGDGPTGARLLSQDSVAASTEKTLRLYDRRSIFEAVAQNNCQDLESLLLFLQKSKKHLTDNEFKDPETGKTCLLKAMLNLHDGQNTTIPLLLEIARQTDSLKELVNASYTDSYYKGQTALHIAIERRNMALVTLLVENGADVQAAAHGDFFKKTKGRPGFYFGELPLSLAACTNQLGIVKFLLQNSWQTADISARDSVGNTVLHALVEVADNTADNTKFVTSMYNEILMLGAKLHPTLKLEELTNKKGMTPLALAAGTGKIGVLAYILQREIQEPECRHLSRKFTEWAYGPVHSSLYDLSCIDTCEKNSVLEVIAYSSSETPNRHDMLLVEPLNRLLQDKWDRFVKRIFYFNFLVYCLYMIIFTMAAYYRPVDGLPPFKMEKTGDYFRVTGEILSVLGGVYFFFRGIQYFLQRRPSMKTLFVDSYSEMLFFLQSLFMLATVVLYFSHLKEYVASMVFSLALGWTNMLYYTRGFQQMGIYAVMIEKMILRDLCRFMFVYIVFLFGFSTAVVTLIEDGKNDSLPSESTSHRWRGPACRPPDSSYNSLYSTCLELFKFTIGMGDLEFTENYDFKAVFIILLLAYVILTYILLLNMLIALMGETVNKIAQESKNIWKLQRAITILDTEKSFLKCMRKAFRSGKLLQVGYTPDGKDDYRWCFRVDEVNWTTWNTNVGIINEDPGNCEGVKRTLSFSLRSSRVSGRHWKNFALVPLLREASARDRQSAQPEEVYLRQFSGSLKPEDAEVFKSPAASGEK
Cannabinoid receptor 2 (Homo sapiens), sequence (P34972 whole entry): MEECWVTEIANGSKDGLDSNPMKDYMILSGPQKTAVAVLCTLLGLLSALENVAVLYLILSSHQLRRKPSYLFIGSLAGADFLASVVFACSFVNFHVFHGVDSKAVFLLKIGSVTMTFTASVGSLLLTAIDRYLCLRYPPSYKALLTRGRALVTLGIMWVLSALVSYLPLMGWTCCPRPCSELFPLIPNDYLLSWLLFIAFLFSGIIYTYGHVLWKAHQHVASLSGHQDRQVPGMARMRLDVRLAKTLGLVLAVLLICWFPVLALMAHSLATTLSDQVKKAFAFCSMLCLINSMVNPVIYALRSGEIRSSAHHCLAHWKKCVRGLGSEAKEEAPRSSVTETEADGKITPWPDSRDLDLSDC

O=c1ccc(OCCCN2CCCCC2)nn1-c1ccc(Cl)c(Cl)c1
bioavailability [1]: 87.5% | Time (Mus musculus [2]): 41.16 s | half-life [3]: 2.88 h | Time (Mus musculus [4]): 45.88 s | Ki [5]: 1910 nM | inhibition [6]: < 50% | inhibition [7]: < 50% | AUC(0-t) [8]: 931 ng·h/mL | Activity (Mus musculus [9]): Dose-dependent effect | ED50 (Mus musculus [9]; po): 49 mg/kg | ED50 (Rattus norvegicus [10]): 18.6 mg/kg | ED50 (Rattus norvegicus [11]): 16.9 mg/kg | AUC(0-inf) [12]: 13400 ng·h/mL | Activity (Mus musculus [13]): Non-toxic | inhibition [14]: < 50% | inhibition [15]: < 50% | Cmax [16]: 2920 ng/mL | inhibition [17]: < 50% | inhibition [18]: < 50% | inhibition [19]: < 50%
